In PubChem BioAssay:
Active and inactive are the calls of the source. Cut-off read from the data, not from the text of the source, unless noted: active = inhibition above about 30%; inactive = the rest.

Legend:
[1] = Her2 expression decrease, cell viability multiplex – SKBR3 breast tumor cells, AlphaScreen, ATP viability, primary screen (AID 461;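 active = Her2 level under about 52% in both replicate screens, with viability over 70% of control, limit read from the data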;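 for Her2 level: lower value means less Her2 protein in the cells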;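 for viability: percent of carrier control wells set as 100% viability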); conditions: SKBR3 Her2 protein level, 18-24 h, measured here: SKBR3 viability, ATP luminescence, at 10 µM
[2] = target: Receptor tyrosine-protein kinase erbB-2 (Homo sapiens) (UniProt P04626); experiment: as above; conditions: 18-24 h, at 10 µM, stronger effect = lower value
[3] = reduced viability of SK-BR-3 breast cancer cells – cell-based, 24 h, human, pilot screen (AID 572;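 active = viability at or below 10% of carrier control in both of two separate runs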;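 note: compound exposure lasted between 18 and 24 h rather than exactly 24 h; 100% = carrier-treated control wells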); conditions: SK-BR-3 viability, CellTiter-Glo luminescence, at 10 µM, stronger effect = lower value
[4] = HUVEC growth inhibition – cell-based, human, primary screen (AID 575;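 active = viability at or below 30% in both replicate assays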;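 note: 100% = median of untreated cell wells with 0.1% DMSO on each plate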); conditions: HUVEC proliferation, CellTiter-Glo luminescence, 72 h; at 10 µM; stronger effect = lower value
How it was run: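 System – primary HUVEC, no more than 12 passages · Medium – Low-serum (2% FBS) EBM, supplemented · Times – 72 h exposure, 37 °C, 5% CO2, 30 min RT equilibration · Measured by – luminescent ATP assay · Read-out – % viability relative to median vehicle-well signal on each plate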

[5] = H69AR cell proliferation blockers – human, duplicate replicates, primary screen (AID 580;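 active = viability at or under a set limit in both replicates, limit being median viability minus 3 SD, cut at about 48% in these data, passing the limit was not always enough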;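 note: 100% = mean luminescence of untreated wells and 0% = no signal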); conditions: H69AR lung tumor cells viability, ATP luminescence, 72 h; at 10 µM; stronger effect = lower value
[6] = MRP1 drug-resistance reversers in H69AR cells – cell-based, doxorubicin co-treatment, pilot screen (AID 601;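 active = viability loss from added drug above about 55%, and viability with drug at most 40%, in both replicates, limit read from the data, passing the limit was not always enough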); conditions: CellTiter-Glo, 72 h, at 10 µM; for differential viability (reversal): stronger effect = higher value
[7] = yeast transport mutant growth inhibition pilot in 384-well plates, post-Golgi transport modulator project (AID 636; in the data active = inhibition above about 31%); conditions: absorbance 615 nm, about 18 h, stronger effect = higher value
[8] = growth suppression of yeast trafficking mutant, preliminary HTS, modulators of trafficking downstream of Golgi apparatus project, 1536-format plate, OD 615 nm (AID 637); conditions: yeast transport mutant growth, absorbance 615 nm, 18 h; stronger effect = higher value
[9] = H69AR cells + 2 uM doxorubicin, measured here: viability with 2 uM doxorubicin, stronger effect = lower value
[10] = H69AR cells, compound alone cytotoxicity

Sequence of Receptor tyrosine-protein kinase erbB-2 (Homo sapiens) (P04626 whole entry, looked up): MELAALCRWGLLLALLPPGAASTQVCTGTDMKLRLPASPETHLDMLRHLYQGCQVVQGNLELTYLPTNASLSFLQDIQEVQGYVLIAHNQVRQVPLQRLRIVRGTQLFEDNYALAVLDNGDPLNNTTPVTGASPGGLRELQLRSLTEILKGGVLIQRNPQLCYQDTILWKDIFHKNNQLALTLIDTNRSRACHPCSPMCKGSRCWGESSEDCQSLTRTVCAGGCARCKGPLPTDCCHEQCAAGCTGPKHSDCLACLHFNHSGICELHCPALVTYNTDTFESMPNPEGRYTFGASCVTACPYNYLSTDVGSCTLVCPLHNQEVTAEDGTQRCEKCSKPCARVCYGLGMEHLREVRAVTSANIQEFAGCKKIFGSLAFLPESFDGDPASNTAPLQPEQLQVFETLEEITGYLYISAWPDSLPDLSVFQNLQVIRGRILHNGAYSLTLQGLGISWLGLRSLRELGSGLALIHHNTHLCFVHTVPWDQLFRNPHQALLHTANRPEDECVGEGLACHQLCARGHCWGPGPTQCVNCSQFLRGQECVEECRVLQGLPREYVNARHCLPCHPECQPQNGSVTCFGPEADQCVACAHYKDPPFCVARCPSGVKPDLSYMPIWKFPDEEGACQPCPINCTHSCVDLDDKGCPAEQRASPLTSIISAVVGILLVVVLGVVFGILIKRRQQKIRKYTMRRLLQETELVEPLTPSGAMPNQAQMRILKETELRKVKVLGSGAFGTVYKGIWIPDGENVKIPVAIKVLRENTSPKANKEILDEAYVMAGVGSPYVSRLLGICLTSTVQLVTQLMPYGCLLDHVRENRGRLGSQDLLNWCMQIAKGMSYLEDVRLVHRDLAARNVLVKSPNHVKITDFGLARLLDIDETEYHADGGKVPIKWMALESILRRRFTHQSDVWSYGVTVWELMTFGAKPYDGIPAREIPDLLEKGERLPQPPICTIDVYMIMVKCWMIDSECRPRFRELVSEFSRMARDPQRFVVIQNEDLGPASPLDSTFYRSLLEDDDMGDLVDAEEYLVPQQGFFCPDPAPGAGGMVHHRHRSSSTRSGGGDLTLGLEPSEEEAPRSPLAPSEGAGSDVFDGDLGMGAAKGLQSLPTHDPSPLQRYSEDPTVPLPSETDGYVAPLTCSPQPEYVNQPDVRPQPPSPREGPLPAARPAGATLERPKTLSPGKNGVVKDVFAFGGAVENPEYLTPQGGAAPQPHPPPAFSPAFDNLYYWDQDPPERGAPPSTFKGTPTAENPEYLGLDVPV

SMILES: COc1ccc(Cc2noc(-c3ccc(C)cc3)n2)cc1
- viability [1]: 91%
- Her2 level [2]: 131% (inactive)
- viability [3]: 91% (inactive)
- viability [4]: 90.1% (inactive)
- viability [5]: 91.2% (inactive)
- differential viability (reversal) ([6]; H69AR cells + 2 uM doxorubicin): 14.9% (inactive)
- viability [6, 9]: 76.3%
- viability [6, 10]: 91.2%
- inhibition [7]: 4.87% (inactive)
- inhibition [8]: 45.8% (active)

SMILES: c1cn2cc(CSC3CCCCC3)nc2s1
- viability [1]: 84%
- Her2 level [2]: 80% (inactive)
- viability [3]: 84% (inactive)
- viability [4]: 86.5% (inactive)
- viability [5]: 97.2% (inactive)
- differential viability (reversal) ([6]; H69AR cells + 2 uM doxorubicin): 10.9% (inactive)
- viability [6, 9]: 86.4%
- viability [6, 10]: 97.2%
- inhibition [7]: -7.16% (inactive)
- inhibition [8]: 6.35% (inactive)

SMILES: CCN(CC)c1ccc(-c2nn3c(-c4cccnc4)nnc3s2)cc1
- viability [1]: 91.5%
- Her2 level [2]: 64% (inactive)
- viability [3]: 91.5% (inactive)
- viability [4]: 37% (inactive)
- viability [5]: 10.9% (active)
- differential viability (reversal) ([6]; H69AR cells + 2 uM doxorubicin): -4.5% (inactive)
- viability [6, 9]: 15.4%
- viability [6, 10]: 10.9%
- inhibition [7]: -5.92% (inactive)
- inhibition [8]: -7.1% (inactive)

SMILES: O=C(CSCc1cccc(F)c1)N1CCN(c2ccccc2)CC1
- viability [1]: 92%
- Her2 level [2]: 93.5% (inactive)
- viability [3]: 92% (inactive)
- viability [4]: 91% (inactive)
- viability [5]: 101% (inactive)
- differential viability (reversal) ([6]; H69AR cells + 2 uM doxorubicin): 5.28% (inactive)
- viability [6, 9]: 96%
- viability [6, 10]: 101%
- inhibition [7]: -5% (inactive)
- inhibition [8]: -4.67% (inactive)

SMILES: COc1ccc(S(=O)(=O)Nc2ccc(S(=O)(=O)N3CCCCC3)cc2)cc1OC
- viability [1]: 92%
- Her2 level [2]: 100% (inactive)
- viability [3]: 92% (inactive)
- viability [4]: 95.8% (inactive)
- viability [5]: 91.3% (inactive)
- differential viability (reversal) ([6]; H69AR cells + 2 uM doxorubicin): -3.68% (inactive)
- viability [6, 9]: 94.9%
- viability [6, 10]: 91.3%
- inhibition [7]: 0.13% (inactive)
- inhibition [8]: -2% (inactive)

SMILES: CC(C)(C)OC(=O)N1CC(O)CC1C(=O)OCC(=O)c1ccc(Cl)cc1 (stereo not given)
- viability [1]: 95%
- Her2 level [2]: 91% (inactive)
- viability [3]: 95% (inactive)
- viability [4]: 109% (inactive)
- viability [5]: 84% (inactive)
- differential viability (reversal) ([6]; H69AR cells + 2 uM doxorubicin): -6.24% (inactive)
- viability [6, 9]: 90.3%
- viability [6, 10]: 84%
- inhibition [7]: -5.68% (inactive)
- inhibition [8]: 11.5% (inactive)

SMILES: CCOCC(=O)Nc1ccc(S(=O)(=O)N2CCOCC2)cc1
- viability [1]: 95%
- Her2 level [2]: 85% (inactive)
- viability [3]: 95% (inactive)
- viability [4]: 92.3% (inactive)
- viability [5]: 82.5% (inactive)
- differential viability (reversal) ([6]; H69AR cells + 2 uM doxorubicin): 6.46% (inactive)
- viability [6, 9]: 76.1%
- viability [6, 10]: 82.5%
- inhibition [7]: -4.67% (inactive)
- inhibition [8]: -2.7% (inactive)

SMILES: O=C(NC12CC3CC(CC(C3)C1)C2)c1cncc(O)c1
- viability [1]: 104%
- Her2 level [2]: 89% (inactive)
- viability [3]: 104% (inactive)
- viability [4]: 88.2% (inactive)
- viability [5]: 85.6% (inactive)
- differential viability (reversal) ([6]; H69AR cells + 2 uM doxorubicin): -9.31% (inactive)
- viability [6, 9]: 94.9%
- viability [6, 10]: 85.6%
- inhibition [7]: -6.36% (inactive)
- inhibition [8]: 0.32% (inactive)

SMILES: CCN1CCN(S(=O)(=O)Cc2ccccc2)CC1
- viability [1]: 116%
- Her2 level [2]: 114% (inactive)
- viability [3]: 116% (inactive)
- viability [4]: 105% (inactive)
- viability [5]: 91.4% (inactive)
- differential viability (reversal) ([6]; H69AR cells + 2 uM doxorubicin): -0.695% (inactive)
- viability [6, 9]: 92.1%
- viability [6, 10]: 91.4%
- inhibition [7]: 1.62% (inactive)
- inhibition [8]: 12.9% (inactive)

SMILES: COc1ccc2c(CC(=O)Nc3ccc(OC)c(NS(=O)(=O)c4ccc(F)cc4)c3)coc2c1
- viability [1]: 88%
- Her2 level [2]: 85% (inactive)
- viability [3]: 88% (inactive)
- viability [4]: 70.2% (inactive)
- viability [5]: 86.3% (inactive)
- differential viability (reversal) ([6]; H69AR cells + 2 uM doxorubicin): -1.86% (inactive)
- viability [6, 9]: 88.1%
- viability [6, 10]: 86.3%
- inhibition [7]: -2.18% (inactive)
- inhibition [8]: -0.33% (inactive)

SMILES: O=C(CCC(=O)N1CCc2ccccc2C1)N1CCN(S(=O)(=O)c2ccccc2)CC1
- viability [1]: 82%
- Her2 level [2]: 116% (inactive)
- viability [3]: 82% (inactive)
- viability [4]: 84.4% (inactive)
- viability [5]: 90.6% (inactive)
- differential viability (reversal) ([6]; H69AR cells + 2 uM doxorubicin): -0.59% (inactive)
- viability [6, 9]: 91.2%
- viability [6, 10]: 90.6%
- inhibition [7]: 4.81% (inactive)
- inhibition [8]: 12.9% (inactive)

SMILES: Cc1ccc(C(C(=O)NC(C)(C)C)N(C(=O)c2csnn2)c2cccc(F)c2)o1 (stereo not given)
- viability [1]: 83.5%
- Her2 level [2]: 97% (inactive)
- viability [3]: 83.5% (inactive)
- viability [4]: 103% (inactive)
- viability [5]: 92.8% (inactive)
- differential viability (reversal) ([6]; H69AR cells + 2 uM doxorubicin): 1.6% (inactive)
- viability [6, 9]: 91.2%
- viability [6, 10]: 92.8%
- inhibition [7]: -3.6% (inactive)
- inhibition [8]: 24.4% (inactive)

SMILES: O=C(OCC(=O)N1CCCC1)c1cncc(Br)c1
- viability [1]: 106%
- Her2 level [2]: 90% (inactive)
- viability [3]: 106% (inactive)
- viability [4]: 106% (inactive)
- viability [5]: 102% (inactive)
- differential viability (reversal) ([6]; H69AR cells + 2 uM doxorubicin): 15.6% (inactive)
- viability [6, 9]: 86.4%
- viability [6, 10]: 102%
- inhibition [7]: -7.57% (inactive)
- inhibition [8]: 5.33% (inactive)

SMILES: COc1ccc2cnn(-c3ccccc3)c(=O)c2c1OC
- viability [1]: 98%
- Her2 level [2]: 91% (inactive)
- viability [3]: 98% (inactive)
- viability [4]: 126% (inactive)
- viability [5]: 103% (inactive)
- differential viability (reversal) ([6]; H69AR cells + 2 uM doxorubicin): 18.2% (inactive)
- viability [6, 9]: 84.6%
- viability [6, 10]: 103%
- inhibition [7]: -1.71% (inactive)
- inhibition [8]: 1.64% (inactive)

SMILES: CC(NC(=O)c1ccco1)C(c1cccs1)N1CCN(c2ccc(F)cc2)CC1 (stereo not given)
- viability [1]: 96%
- Her2 level [2]: 89% (inactive)
- viability [3]: 96% (inactive)
- viability [4]: 67.9% (inactive)
- viability [5]: 86.2% (inactive)
- differential viability (reversal) ([6]; H69AR cells + 2 uM doxorubicin): -15.7% (inactive)
- viability [6, 9]: 102%
- viability [6, 10]: 86.2%
- inhibition [7]: -4.13% (inactive)
- inhibition [8]: 0.16% (inactive)

SMILES: COc1ccccc1OCCn1c(=O)sc2ccccc21
- viability [1]: 95%
- Her2 level [2]: 93% (inactive)
- viability [3]: 95% (inactive)
- viability [4]: 89.6% (inactive)
- viability [5]: 99.6% (inactive)
- differential viability (reversal) ([6]; H69AR cells + 2 uM doxorubicin): -8.55% (inactive)
- viability [6, 9]: 108%
- viability [6, 10]: 99.6%
- inhibition [7]: -1.05% (inactive)
- inhibition [8]: -7.94% (inactive)
